Test results as given in ChEMBL document CHEMBL2440111, “Overcoming doxorubicin-resistance in the NCI/ADR-RES model cancer cell line by novel anthracene-9,10-dione derivatives” (Bioorg Med Chem Lett, 2013).
Calls of active or inactive are those of the source. The calls are words filed in the database; no cut-off is given here.

Experiments:
U2OS [1] = assay: Antiproliferative activity against human U2OS cells at 20 uM after 72 hrs by MTT assay; assay type: functional
Procedure, shortened: (§1)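 Each cell line in the panel was treated with 20 µM compound, with doxorubicin as reference. Exponentially growing cells were grown at 37 °C in 5% CO2. MTT read-out served as a surrogate of viable cell number, expressed as % inhibition versus an untreated control. Values are mean ± SD of three independent experiments.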

[2] = Antiproliferative activity against human […] cells at 20 uM after 72 hrs by MTT assay; assay type: functional; procedure, shortened: as §1
LNCaP [3] = assay: Antiproliferative activity against human LNCAP cells at 20 uM after 72 hrs by MTT assay; assay type: functional; procedure, shortened: as §1
DU-145 [4] = assay: Antiproliferative activity against human DU145 cells at 20 uM after 72 hrs by MTT assay; assay type: functional; conditions: DU-145, 72 h; procedure, shortened: as §1
PC-3 [5] = assay: Antiproliferative activity against human PC3 cells at 20 uM after 72 hrs by MTT assay; assay type: functional; conditions: PC-3, 72 h; procedure, shortened: as §1
OVCAR-8 [6] = assay: Antiproliferative activity against human OVCAR8 cells at 20 uM after 72 hrs by MTT assay; assay type: functional; conditions: OVCAR-8, 72 h; procedure, shortened: as §1
[7] = Antiproliferative activity against human Caov3 cells at 20 uM after 72 hrs by MTT assay; assay type: functional; conditions: Caov-3, 72 h; procedure, shortened: as §1
NCI/ADR-RES [8] = assay: Antiproliferative activity against human NCI/ADR-RES cells at 20 uM after 72 hrs by MTT assay; assay type: functional; procedure, shortened: as §1
MIA PaCa-2 [9] = assay: Antiproliferative activity against human MIAPaCa2 cells at 20 uM after 72 hrs by MTT assay; assay type: functional; conditions: MIA PaCa-2, 72 h; procedure, shortened: as §1
BXPC-3 [10] = assay: Antiproliferative activity against human BxPC3 cells at 20 uM after 72 hrs by MTT assay; assay type: functional; conditions: BXPC-3, 72 h; procedure, shortened: as §1
NCI/ADR-RES [11] = assay: Inhibition of colony formation in human NCI/ADR-RES cells after 24 hrs; assay type: functional, cell-based
Procedure, shortened: (§2)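 NCI/ADR-RES cells were seeded at 100 cells/well and left to attach overnight. Serial compound dilutions were applied for 24 h, then washed out. Colonies grew in drug-free medium for 8-10 days and were fixed with 1% glutaraldehyde and stained with 2% crystal violet, 30 min each. Colonies were imaged and counted versus untreated control; values are means of ≥3 independent experiments.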

[12] = Antiproliferative activity against human […] cells after 72 hrs by MTT assay; assay type: functional, cell-based
Procedure, shortened: (§3)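 Cells kept in exponential growth at 37 °C in humidified 5% CO2 with 2 mM L-glutamine, mycoplasma-checked. Compounds were applied over a dose range and viability was read by MTT relative to an untreated control. IC50 is the concentration giving a 50% decrease in viability. Values are mean ± SD of three independent experiments.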

U2OS [13] = assay: Antiproliferative activity against human U2OS cells after 72 hrs by MTT assay; assay type: functional, cell-based; procedure, shortened: as §3
LNCaP [14] = assay: Antiproliferative activity against human LNCAP cells after 72 hrs by MTT assay; assay type: functional, cell-based; procedure, shortened: as §3
PC-3 [15] = assay: Antiproliferative activity against human PC3 cells after 72 hrs by MTT assay; assay type: functional, cell-based; conditions: PC-3, 72 h; procedure, shortened: as §3
DU-145 [16] = assay: Antiproliferative activity against human DU145 cells after 72 hrs by MTT assay; assay type: functional, cell-based; conditions: DU-145, 72 h; procedure, shortened: as §3
OVCAR-8 [17] = assay: Antiproliferative activity against human OVCAR8 cells after 72 hrs by MTT assay; assay type: functional, cell-based; conditions: OVCAR-8, 72 h; procedure, shortened: as §3
[18] = Antiproliferative activity against human Caov3 cells after 72 hrs by MTT assay; assay type: functional, cell-based; conditions: Caov-3, 72 h; procedure, shortened: as §3
NCI/ADR-RES [19] = assay: Antiproliferative activity against human NCI/ADR-RES cells after 72 hrs by MTT assay; assay type: functional, cell-based; procedure, shortened: as §3
MIA PaCa-2 [20] = assay: Antiproliferative activity against human MIAPaCa2 cells after 72 hrs by MTT assay; assay type: functional, cell-based; conditions: MIA PaCa-2, 72 h; procedure, shortened: as §3
BXPC-3 [21] = assay: Antiproliferative activity against human BxPC3 cells after 72 hrs by MTT assay; assay type: functional, cell-based; conditions: BXPC-3, 72 h; procedure, shortened: as §3
OVCAR-8 [22] = assay: Antiproliferative activity against human OVCAR8 cells at 20 uM after 72 hrs by MTT assay in presence of glutathione; assay type: functional, cell-based
OVCAR-8 [23] = assay: Antiproliferative activity against human OVCAR8 cells at 20 uM after 72 hrs by MTT assay in presence of N-acetylcysteine; assay type: functional, cell-based
NCI/ADR-RES [24] = assay: Antiproliferative activity against human NCI/ADR-RES cells at 20 uM after 72 hrs by MTT assay in presence of glutathione; assay type: functional
Procedure, shortened: (§4)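 NCI/ADR-RES cells were pretreated for 2 h with 5 mM N-acetylcysteine or glutathione. Compound at 20 µM was then added for 72 h, with doxorubicin as positive control. Percent inhibition was measured by MTT.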

NCI/ADR-RES [25] = assay: Antiproliferative activity against human NCI/ADR-RES cells at 20 uM after 72 hrs by MTT assay in presence of N-acetylcysteine; assay type: functional; procedure, shortened: as §4
LNCaP [26] = assay: Increase of cleaved caspase-9 level in human LNCAP cells at 3 uM after 24 hrs by Western blot analysis; assay type: functional, cell-based
Procedure, shortened: (§5)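 LNCaP cells were treated for 24 h, then lysed. Equal protein was run on 12% SDS-PAGE and blotted to PVDF. Membranes were blocked 1 h in 5% skim milk/TBS-0.1% Tween and probed overnight at 4 °C with anti-p53 or anti-caspase-9. A secondary antibody and ECL detection followed, with GAPDH as loading control.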

LNCaP [27] = assay: Up-regulation of p53 expression in human LNCAP cells at 3 uM after 24 hrs by Western blot analysis; assay type: functional, cell-based; procedure, shortened: as §5
NCI/ADR-RES [28] = assay: Cell cycle arrest in human NCI/ADR-RES cells assessed as accumulation at G2/M phase at 10 uM after 24 hrs using propidium iodide staining by flow cytometry (reference value: 35%); assay type: functional
NCI/ADR-RES [29] = assay: Cell cycle arrest in human NCI/ADR-RES cells assessed as accumulation at S phase at 10 uM after 24 hrs using propidium iodide staining by flow cytometry (reference value: 14%); assay type: functional
NCI/ADR-RES [30] = assay: Cell cycle arrest in human NCI/ADR-RES cells assessed as accumulation at G0/G1 phase at 10 uM after 24 hrs using propidium iodide staining by flow cytometry (reference value: 51%); assay type: functional
NCI/ADR-RES [31] = assay: Inhibition of colony formation in human NCI/ADR-RES cells at 1 uM after 24 hrs; assay type: functional, cell-based; procedure, shortened: as §2
NCI/ADR-RES [32] = assay: Ratio of doxorubicin IC50 to compound IC50 for human NCI/ADR-RES cells; assay type: functional

Structure (SMILES)	inhibition at 20 µM (U2OS [1]) [%]	inhibition at 20 µM [2] [%]	inhibition at 20 µM (LNCaP [3]) [%]	inhibition at 20 µM (DU-145 [4]) [%]	inhibition at 20 µM (PC-3 [5]) [%]	inhibition at 20 µM (OVCAR-8 [6]) [%]	inhibition at 20 µM [7] [%]	inhibition at 20 µM (NCI/ADR-RES [8]) [%]	inhibition at 20 µM (MIA PaCa-2 [9]) [%]	inhibition at 20 µM (BXPC-3 [10]) [%]	IC50 [12] [µM]	IC50 (U2OS [13]) [nM]	IC50 (LNCaP [14]) [nM]	IC50 (PC-3 [15]) [µM]	IC50 (DU-145 [16]) [µM]	IC50 (OVCAR-8 [17]) [µM]	IC50 [18] [nM]	IC50 (NCI/ADR-RES [19]) [nM]	IC50 (MIA PaCa-2 [20]) [nM]	inhibition (OVCAR-8 [23])	further results
O=C1c2ccccc2C(=O)c2c(OCCOCCOCCO)ccc(OCCOCCOCCO)c21	11.1	6.4	38.2	17.7	16.4	37.4	16.3	41.5	36.1	17.5	–	–	–	–	–	–	–	–	–	–	–
Cc1ccc(S(=O)(=O)Oc2ccc(NCc3ccc(Cl)cc3)c3c2C(=O)c2ccccc2C3=O)cc1	66.1	63.5	79.9	69.1	81.2	64.4	84.6	80.4	80.6	85.2	4	4800	2400	> 20	6.5	4.4	2500	2200	4500	Active	inhibition (NCI/ADR-RES [11]): Dose-dependent effect; IC50 (BXPC-3 [21]): 2400 nM; inhibition (OVCAR-8 [22]): Active; inhibition at 20 µM (NCI/ADR-RES [24]): > 60%; inhibition at 20 µM (NCI/ADR-RES [25]): > 60%
Cc1ccc(S(=O)(=O)Oc2ccc(OCCOCCOCCO)c3c2C(=O)c2ccccc2C3=O)cc1	44.2	46.9	24.5	16.8	16.6	13.1	47.3	20.4	53.4	15.3	–	–	–	–	–	–	–	–	–	Active	–
COc1cccc2c1C(=O)c1c(O)c3c(c(O)c1C2=O)C[C@@](O)(C(=O)CO)C[C@@H]3O[C@H]1C[C@H](N)[C@H](O)[C@H](C)O1 [DOXORUBICIN]	90	83.5	85.8	80.6	6.9	86	92.6	41	88.1	96.2	1.5	300	200	1	0.2	0.6	< 100	> 20000	< 100	Active	IC50 (BXPC-3 [21]): 400 nM; Activity (LNCaP [26]): Active; Activity (LNCaP [27]): Active; inhibition (OVCAR-8 [22]): Active; inhibition at 20 µM (NCI/ADR-RES [24]): 21%; inhibition at 20 µM (NCI/ADR-RES [25]): 13%
Cc1ccc(S(=O)(=O)Oc2ccc(NCc3ccc(N)cc3)c3c2C(=O)c2ccccc2C3=O)cc1	92.3	75.1	88.9	87.2	75.8	85.4	85.7	80.5	91.1	94	3.8	2800	400	6.5	5.4	3.5	2500	800	2700	Active	inhibition at 10 µM (NCI/ADR-RES [28]): 55%; inhibition at 10 µM (NCI/ADR-RES [29]): 25%; inhibition at 10 µM (NCI/ADR-RES [30]): 30%; inhibition (NCI/ADR-RES [31]): Active; IC50 (NCI/ADR-RES [11]): 500 nM; inhibition (NCI/ADR-RES [11]): Dose-dependent effect; IC50 (BXPC-3 [21]): 1800 nM; Ratio IC50 (NCI/ADR-RES [32]): > 25; Activity (LNCaP [26]): Active; Activity (LNCaP [27]): inactive; inhibition (OVCAR-8 [22]): Active; inhibition at 20 µM (NCI/ADR-RES [24]): > 60%; inhibition at 20 µM (NCI/ADR-RES [25]): > 60%
